{"source": "paper PMC11261775", "about": "(eBioMedicine, 2024)", "key": {"[1]": {"test_system": "prostate cancer cells (C4-2, CWR22Rv1, PC-3, DU145)", "experiment": "Cell viability assay, AR-positive and AR-negative prostate cancer cells", "assay_type": "cell-based", "conditions": "48 h treatment", "method_in_brief": "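Cells were seeded in 96-well plates in multiple wells and allowed to adhere. They were then exposed for 48 h to graded concentrations of test compound, nano vehicle (Se nanoparticles without peptide) or free peptide. CCK-8 reagent was added for 2 h, then absorbance was read at 450 nm. Data were normalised to the untreated group and given as mean ± SD.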"}, "p53": {"test_system": "p53", "experiment": "Immunoblotting of p53 and downstream proteins", "assay_type": "cell-based", "conditions": "C4-2 and CWR22Rv1 cells, 1μM", "method_in_brief": "(§1)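 Drug treatment lasted 24 h unless otherwise stated. Cells were PBS-washed, lysed, and lysates spun at 13,000×g for 15 min at 4 °C, then BCA-quantified and boiled 5 min. Equal protein was run on 6–10% Tris-glycine SDS-PAGE and transferred to PVDF. Membranes were blocked 1 h in 5% milk, incubated with primary antibody (in 3% BSA/TBST) overnight at 4 °C, then secondary antibody 1 h at room temperature. Detection was by ECL.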"}, "prostate cancer cells [2]": {"test_system": "prostate cancer cells", "experiment": "Cell internalization by confocal microscopy and flow cytometer", "assay_type": "cell-based", "conditions": "500 nM rhodamine-labeled drug", "method_in_brief": "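C4-2 cells were incubated with 500 nM rhodamine-labelled test compound, and nuclei were stained with DAPI. Imaging was by confocal microscopy, with identical excitation wavelength and detector gain for all images.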"}, "p300": {"molecular_target": "p300 (Homo sapiens, UniProt Q09472)", "sequence (Q09472 whole entry)": "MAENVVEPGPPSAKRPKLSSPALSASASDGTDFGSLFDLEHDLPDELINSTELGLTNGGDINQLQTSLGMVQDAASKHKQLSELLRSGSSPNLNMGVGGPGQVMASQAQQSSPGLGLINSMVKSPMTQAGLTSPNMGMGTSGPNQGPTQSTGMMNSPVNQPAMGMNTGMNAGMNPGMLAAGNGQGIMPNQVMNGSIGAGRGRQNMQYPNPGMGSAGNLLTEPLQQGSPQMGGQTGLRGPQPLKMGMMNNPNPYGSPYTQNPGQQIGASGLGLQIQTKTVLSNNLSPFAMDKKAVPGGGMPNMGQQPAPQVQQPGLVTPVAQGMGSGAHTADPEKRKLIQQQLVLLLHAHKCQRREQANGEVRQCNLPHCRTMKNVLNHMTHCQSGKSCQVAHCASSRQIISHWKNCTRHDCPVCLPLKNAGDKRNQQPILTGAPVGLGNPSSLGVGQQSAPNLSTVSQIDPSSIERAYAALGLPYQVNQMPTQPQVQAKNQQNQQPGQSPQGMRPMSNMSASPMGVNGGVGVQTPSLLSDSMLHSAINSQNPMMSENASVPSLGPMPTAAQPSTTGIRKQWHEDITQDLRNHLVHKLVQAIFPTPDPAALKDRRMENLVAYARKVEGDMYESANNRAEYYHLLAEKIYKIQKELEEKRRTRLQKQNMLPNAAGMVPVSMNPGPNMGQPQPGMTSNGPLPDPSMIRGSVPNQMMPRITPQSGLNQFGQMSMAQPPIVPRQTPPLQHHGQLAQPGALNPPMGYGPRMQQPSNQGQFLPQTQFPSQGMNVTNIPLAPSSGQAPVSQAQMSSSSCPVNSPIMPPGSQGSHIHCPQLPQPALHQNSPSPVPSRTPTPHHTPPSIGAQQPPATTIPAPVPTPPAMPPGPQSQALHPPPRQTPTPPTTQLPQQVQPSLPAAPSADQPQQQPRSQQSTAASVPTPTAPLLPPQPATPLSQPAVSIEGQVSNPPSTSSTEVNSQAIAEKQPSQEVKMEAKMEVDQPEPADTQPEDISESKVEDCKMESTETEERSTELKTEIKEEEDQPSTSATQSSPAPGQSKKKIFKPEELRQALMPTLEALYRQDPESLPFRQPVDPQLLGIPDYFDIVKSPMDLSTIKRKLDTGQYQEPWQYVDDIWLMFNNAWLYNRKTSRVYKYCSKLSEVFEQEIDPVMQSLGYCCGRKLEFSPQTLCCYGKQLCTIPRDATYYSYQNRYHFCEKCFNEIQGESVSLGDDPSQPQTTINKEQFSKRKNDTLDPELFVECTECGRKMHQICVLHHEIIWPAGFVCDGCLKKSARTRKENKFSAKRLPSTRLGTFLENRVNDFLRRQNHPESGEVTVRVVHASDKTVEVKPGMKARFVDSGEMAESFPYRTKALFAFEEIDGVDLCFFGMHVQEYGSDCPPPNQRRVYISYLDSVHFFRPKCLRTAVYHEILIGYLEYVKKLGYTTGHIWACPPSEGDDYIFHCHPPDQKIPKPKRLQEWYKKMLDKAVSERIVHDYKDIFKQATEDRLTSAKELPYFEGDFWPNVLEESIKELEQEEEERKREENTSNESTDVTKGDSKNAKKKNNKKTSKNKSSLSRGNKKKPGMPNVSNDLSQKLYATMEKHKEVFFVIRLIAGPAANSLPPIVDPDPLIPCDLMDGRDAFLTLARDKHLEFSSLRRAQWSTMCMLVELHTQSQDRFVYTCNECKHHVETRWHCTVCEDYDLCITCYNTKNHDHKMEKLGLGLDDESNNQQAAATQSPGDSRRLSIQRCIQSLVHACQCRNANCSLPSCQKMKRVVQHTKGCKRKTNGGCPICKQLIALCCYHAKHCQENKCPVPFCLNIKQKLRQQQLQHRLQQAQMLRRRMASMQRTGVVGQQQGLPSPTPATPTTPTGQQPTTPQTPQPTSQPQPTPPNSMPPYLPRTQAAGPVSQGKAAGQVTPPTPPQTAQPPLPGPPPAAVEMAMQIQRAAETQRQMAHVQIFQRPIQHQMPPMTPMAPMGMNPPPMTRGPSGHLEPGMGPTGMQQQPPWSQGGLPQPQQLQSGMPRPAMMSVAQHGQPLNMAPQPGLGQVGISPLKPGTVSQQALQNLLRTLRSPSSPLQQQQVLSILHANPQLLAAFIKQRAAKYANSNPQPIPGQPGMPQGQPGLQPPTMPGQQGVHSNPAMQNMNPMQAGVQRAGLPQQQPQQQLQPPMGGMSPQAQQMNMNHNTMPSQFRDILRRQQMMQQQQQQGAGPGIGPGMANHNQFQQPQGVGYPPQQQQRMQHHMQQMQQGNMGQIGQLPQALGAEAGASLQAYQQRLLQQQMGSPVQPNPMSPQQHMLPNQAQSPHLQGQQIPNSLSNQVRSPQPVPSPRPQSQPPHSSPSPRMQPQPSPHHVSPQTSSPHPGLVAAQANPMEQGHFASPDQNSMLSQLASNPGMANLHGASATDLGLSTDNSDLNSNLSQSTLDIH", "experiment": "Immunoblotting of p300 degradation in prostate cancer cells", "assay_type": "cell-based", "conditions": "for p300 degradation in prostate cancer cells: immunoblot, 24 h", "method_in_brief": "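AR-positive and AR-negative prostate cancer cells were exposed for 24 h to a range of concentrations of the test compound (Se-nanoparticle-loaded peptide PROTAC). Cells were PBS-washed three times before harvest and lysates were immunoblotted for p300. Secondary antibody was applied for 1 h at room temperature, with 3 × 5 min TBST washes. Detection was by ECL chemiluminescence.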"}, "[3]": {"experiment": "Biodistribution by fluorescence imaging", "assay_type": "in vivo, mice", "conditions": "rhodamine-labeled drug, i.p., PC-3 xenograft models, 0-72 h", "method_in_brief": "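Tumour-bearing mice received rhodamine B-labelled test compound i.p., with injections timed to give exposures of 0, 12, 24, 48 and 72 h. Mice were then euthanised. Heart, liver, spleen, lungs and kidneys were excised and imaged at once on a small-animal in vivo fluorescence system. Distribution was scored by fluorescence intensity.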"}, "prostate cancer cells [4]": {"test_system": "prostate cancer cells", "experiment": "Wound healing and transwell invasion assays", "assay_type": "cell-based", "conditions": "wound healing 24 h and 48 h; transwell 36 h", "method_in_brief": "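For wound healing, confluent PC3 and DU145 monolayers were scratched with a 200 μl tip and rinsed with PBS. Test compound was added in serum-free medium, and wounds were photographed at 24 h and 48 h.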"}, "[5]": {"test_system": "prostate cancer cells (PC-3, DU145, C4-2, CWR22Rv1)", "experiment": "Colony formation assay", "assay_type": "cell-based", "conditions": "20 days treatment", "method_in_brief": "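Cells were plated in 6-well plates and allowed to attach for 48 h. They were then treated with graded concentrations of test compound for 20 days. Wells were PBS-washed, fixed 30 min in 4% paraformaldehyde and stained 30 min with 0.1% crystal violet. Colonies were counted from images.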"}, "C4-2 and PC-3 cells": {"test_system": "C4-2 and PC-3 cells", "experiment": "Apoptosis detection by flow cytometry", "assay_type": "cell-based, human", "conditions": "high concentrations, 24 h", "method_in_brief": "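Cells were plated at 3 × 10⁵ cells/ml in 6-well plates. Treatment ran 24 h with test compound alongside untreated, nano vehicle and free peptide controls. Cells were harvested, stained with an apoptosis detection kit per its protocol and analysed on a FACSCalibur flow cytometer.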"}, "CWR22Rv1 xenografts": {"test_system": "CWR22Rv1 xenografts", "experiment": "CWR22Rv1 xenograft mouse model", "assay_type": "in vivo, BALB/c nude mice", "method_in_brief": "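Thirty-five male 4-week-old BALB/c nude mice were randomised into 7 groups of 5. Each received 6 × 10⁶ 22Rv1 cells mixed 1:1 with Matrigel, injected s.c. into the right shoulder. After tumours formed, dosing was i.p. every other day for 21 days, with reference agents also at 5 mg/kg. Volume was calculated as length × width²/2. Tumours went to H&E or IHC, scored as intensity (0–3) × positive-cell percentage grade (1–4).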"}, "CBP": {"molecular_target": "CBP (Homo sapiens, UniProt Q92793)", "experiment": "Immunoblotting of CBP in prostate cancer cells", "assay_type": "cell-based", "conditions": "immunoblot", "method_in_brief": "as §1"}, "PC-3 xenografts": {"test_system": "PC-3 xenografts", "experiment": "PC-3 xenograft mouse model", "assay_type": "in vivo, BALB/c nude mice", "method_in_brief": "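Twenty-five male 4-week-old BALB/c nude mice were randomised into 5 groups of 5 and received 8 × 10⁶ PC-3 cells s.c. into the right shoulder. Dosing began once tumours reached about 200 mm³, about 3 weeks later. Mice received PBS, peptide control, nano vehicle, test compound or a reference inhibitor at 5 mg/kg i.p. every other day for 18 days. Volume was calculated as length × width²/2. Tumours and organs went to H&E, Ki-67 and TUNEL staining. Mean ± SD, t-test.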"}, "[6]": {"molecular_target": "p300/MDM2 binding in 293T cells (Homo sapiens, UniProt Q00987+Q09472)", "sequence (Q09472 whole entry)": "as above", "sequence (Q00987 whole entry)": "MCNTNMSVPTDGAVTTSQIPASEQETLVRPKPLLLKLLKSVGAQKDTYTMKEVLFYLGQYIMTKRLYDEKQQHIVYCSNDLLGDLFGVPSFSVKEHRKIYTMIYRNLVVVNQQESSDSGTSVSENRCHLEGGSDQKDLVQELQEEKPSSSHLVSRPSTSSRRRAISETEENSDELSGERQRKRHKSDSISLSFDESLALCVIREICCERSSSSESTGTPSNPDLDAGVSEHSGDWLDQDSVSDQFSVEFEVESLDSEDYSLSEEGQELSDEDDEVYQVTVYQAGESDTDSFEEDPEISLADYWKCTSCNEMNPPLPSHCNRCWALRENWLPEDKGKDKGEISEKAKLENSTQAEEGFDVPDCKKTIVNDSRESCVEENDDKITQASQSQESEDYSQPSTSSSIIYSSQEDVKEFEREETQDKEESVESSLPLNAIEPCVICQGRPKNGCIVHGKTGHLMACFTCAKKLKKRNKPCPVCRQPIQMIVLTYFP", "experiment": "Co-immunoprecipitation of p300 and MDM2", "assay_type": "cell-based", "conditions": "293T cells transfected with HA-p300 or Flag-MDM2", "method_in_brief": "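293T cells were transfected with HA-p300 or Flag-MDM2 plasmids. They were lysed 15 min on ice in IP buffer with protease and phosphatase inhibitors, then spun at 13,000×g for 15 min at 4 °C. Supernatants were incubated with anti-HA agarose beads for 12 h at 4 °C, with or without test compound. Beads were washed, boiled 5 min in loading buffer and analysed by Western blot.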"}, "NE1.3 and H660 cells": {"test_system": "NE1.3 and H660 cells", "experiment": "Apoptosis detection by flow cytometry", "assay_type": "cell-based", "conditions": "24 h", "method_in_brief": "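NE1.3 cells were grown in medium with 10% androgen-removed FBS. H660 cells were grown in RPMI 1640 with 5% FBS, insulin, transferrin, selenite, hydrocortisone, β-estradiol and 4 mM final L-glutamine. Cells were seeded at 3 × 10⁵ cells/ml in 6-well plates and exposed for 24 h to test compound, untreated, nano vehicle or peptide controls. They were processed with an apoptosis detection kit per protocol and analysed on a FACSCalibur flow cytometer.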"}, "[7]": {"molecular_target": "rhodamine-labeled peptide p300 PROTAC drug", "experiment": "fluorescence polarisation"}}, "note": "pKd: −log10 of the molar value.", "data": [{"substance": "CPWIWDGDNKDDNSTDGGGSGGGTSFEQFWAWLWP [free peptide control]", "values": [{"measurement": "Toxicity in prostate cancer cells (cell viability)", "setting": "[1]", "result": "no toxicity"}]}, {"substance": "CPWIWDGDNKDDNSTDGGGSGGGTSFEQFWAWLWP [p300 PROTAC drug]", "values": [{"measurement": "Protein level of p53 and downstream proteins", "setting": "p53", "result": "effectively increased the protein level of p53 and its downstream proteins"}, {"measurement": "Cell internalization", "setting": "prostate cancer cells [2]", "result": "internalization of the p300 PROTAC drug in a time-dependent manner"}, {"measurement": "Concentration eliminating the p300 protein", "setting": "p300; different prostate cancer cell lines", "result": "under 1 μM"}, {"measurement": "p300 degradation in prostate cancer cells", "setting": "p300", "result": "effectively degraded p300"}, {"measurement": "Biodistribution", "setting": "[3]", "result": "accumulated within the tumor"}, {"measurement": "Migration and invasion", "setting": "prostate cancer cells [4]", "result": "effectively inhibit the migration and invasion"}, {"measurement": "Colony formation", "setting": "[5]", "result": "effectively inhibited colony formation"}, {"measurement": "Apoptosis induction, AR-positive and AR-negative cell lines", "setting": "C4-2 and PC-3 cells", "result": "effectively induced apoptosis"}, {"measurement": "Effect on CWR22Rv1 tumor growth", "setting": "CWR22Rv1 xenografts; 5 mg/kg i.p. every other day for 21 days, n = 5 per group", "result": "significant efficacy in vivo"}, {"measurement": "IHC of CWR22Rv1 tumors (p300, AR, Ki-67, TUNEL)", "setting": "CWR22Rv1 xenografts; 5 mg/kg i.p., n = 5", "result": "effectively degraded the p300, AR and Ki-67, and effectively induced the increase of tumor apoptosis"}, {"measurement": "Efficacy relative to comparator drugs, CWR22Rv1 model", "setting": "CWR22Rv1 xenografts; all at 5 mg/kg i.p. every other day", "result": "better efficacy compared with I-CBP112, dCBP-1, and JQAD1"}, {"measurement": "Reduction of CBP in prostate cancer cells", "setting": "CBP", "result": "notably weaker compared to its effect on p300"}, {"measurement": "Effect on PC-3 tumor growth", "setting": "PC-3 xenografts; 5 mg/kg i.p. every 2 days for 18 days, n = 5 per group", "result": "significant efficacy in vivo"}, {"measurement": "Efficacy relative to I-CBP112, PC-3 model", "setting": "PC-3 xenografts; same dose, 5 mg/kg", "result": "better efficacy compared to small molecular p300/CBP inhibitor I-CBP112 at the same dose"}, {"measurement": "Binding of p300 to MDM2 in presence of drug", "setting": "[6]", "result": "significantly enhanced"}, {"measurement": "Apoptosis induction, NEPC cells", "setting": "NE1.3 and H660 cells", "result": "effectively induced apoptosis"}]}, {"substance": "JQAD1 [reference compound]", "values": [{"measurement": "p300 degradation in prostate cancer cells", "setting": "p300", "result": "poor performance"}]}, {"substance": "MDM2 N-terminal domain (domain or fragment)", "values": [{"measurement": "pKd", "setting": "[7]", "result": 6.99}]}, {"substance": "p300 CH1 domain (domain or fragment)", "values": [{"measurement": "pKd", "setting": "[7]", "result": 7.11}]}]}
